In ChEMBL document CHEMBL1681784, “Development of sulfonamide AKT PH domain inhibitors” (Bioorg Med Chem, 2011):
Active and inactive are the calls of the source. No cut-off for these calls is given here.

These molecules were tested on BXPC-3 (assay: Cytotoxicity against human BxPC3 cells by MTT assay).
Assay type: functional, cell-based

| Compound | IC50 [µM] |
| --- | --- |
| CC(=O)Nc1ccc(S(=O)(=O)Nc2nncs2)cc1 | > 300 |
| CCCCCCCCCC(=O)Nc1ccc(S(=O)(=O)Nc2nnc(CC(=O)O)s2)cc1 | > 300 |
| CCCCCCCCCC(=O)Nc1ccc(S(=O)(=O)Nc2nnc(C(=O)OCC)s2)cc1 | 117 |
| CCCCCCCCCCCCc1ccc(S(=O)(=O)Nc2nnc(C)s2)cc1 | 51 |
| CCCCCCCCCCCCc1cccc(S(=O)(=O)Nc2nncs2)c1 | 71 |
| CC(C)(C)c1nnc(NS(=O)(=O)c2ccc(N)cc2)s1 [GLYBUTHIAZOL] | > 300 |
| CCOC(=O)Cc1nnc(NS(=O)(=O)c2ccc(NC(C)=O)cc2)s1 | 176 |
| Nc1ccc(S(=O)(=O)Nc2nnc(CO)s2)cc1 | > 300 |
| CC(=O)Nc1ccc(S(=O)(=O)Nc2nnc(CC(=O)O)s2)cc1 | > 300 |
| CCOC(=O)c1nnc(NS(=O)(=O)c2ccc(NC(C)=O)cc2)s1 | > 300 |
| CC(=O)Nc1ccc(S(=O)(=O)Nc2nnc(CO)s2)cc1 | > 300 |
| CCc1nnc(NS(=O)(=O)c2ccc(N)cc2)s1 [SULFAETHIDOLE] | > 300 |
| CCCCCCCCCCCCc1ccccc1S(=O)(=O)Nc1nncs1 | 74 |
| O=S(=O)(Nc1nnc(CO)s1)c1ccc(-c2ccccc2)cc1 | > 300 |
| CCCCCCCCCC(=O)Nc1ccc(S(=O)(=O)Nc2nnc(CC)s2)cc1 | 146 |
| Nc1ccc(S(=O)(=O)Nc2nnc(S(N)(=O)=O)s2)cc1 | > 300 |
| CCCCCCCCCC(=O)Nc1ccc(S(=O)(=O)Nc2nnc(CC(=O)OCC)s2)cc1 | 170 |
| CC(=O)Nc1ccc(S(=O)(=O)Nc2nnc(S(N)(=O)=O)s2)cc1 | > 300 |

| Compound | IC50 [µM] |
| --- | --- |
| CCCCCCCCCCCCc1ccc(S(=O)(=O)Nc2ccccc2)cc1 | 38 |
| Cc1nnc(NS(=O)(=O)c2ccc(N)cc2)s1 [SULFAMETHIZOLE] | > 300 |
| CCCCCCCCCC(=O)Nc1ccc(S(=O)(=O)Nc2nnc(S(N)(=O)=O)s2)cc1 | > 300 |
| Nc1ccc(S(=O)(=O)Nc2nnc(CC(=O)O)s2)cc1 | > 300 |
| CCc1nnc(NS(=O)(=O)c2ccc(NC(C)=O)cc2)s1 | > 300 |
| CC(=O)Nc1ccc(S(=O)(=O)Nc2nnc(C(C)(C)C)s2)cc1 | > 300 |
| CCCCCCCCCC(=O)Nc1ccc(S(=O)(=O)Nc2nnc(CO)s2)cc1 | 189 |
| Nc1ccc(S(=O)(=O)Nc2nncs2)cc1 | > 300 |
| CCCCCCCCCCCCc1ccc(S(=O)(=O)Nc2nnc(CC(=O)O)s2)cc1 | 117 |
| CCCCCCCCCC(=O)Nc1ccc(S(=O)(=O)Nc2nncs2)cc1 | 180 |
| COCCOCCOCC(=O)Nc1ccc(S(=O)(=O)Nc2nncs2)cc1 | > 300 |
| CCCCCCCCCC(=O)Nc1ccc(S(=O)(=O)Nc2nnc(C(C)(C)C)s2)cc1 | > 300 |
| CC(=O)Nc1ccc(S(=O)(=O)Nc2nnc(C)s2)cc1 | > 300 |
| CCCCc1ccc(S(=O)(=O)Nc2nncs2)cc1 | > 300 |
| O=S(=O)(Nc1nncs1)c1ccc(-c2ccccc2)cc1 | > 300 |
| CCCCCCc1ccc(S(=O)(=O)Nc2nncs2)cc1 | 266 |
| CCCCCCCCCC(=O)Nc1ccc(S(=O)(=O)Nc2nnc(C)s2)cc1 | 149 |

The molecules below were run on BXPC-3 (assay: Inhibition of AKT phosphorylation at serine 473 residue in human BxPC3 cells at 10 uM after 4 hrs by ELISA).
Assay type: cell-based
How it was run: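 BxPC3 cells kept in DMEM with 10% heat-inactivated FBS and 4.5 g/L glucose under 5% CO2, mycoplasma-free. Compound made fresh as a 10 mM DMSO stock and dosed at 10 μM final into the medium for 4 h. Equal amounts of lysate run on an MSD pSer473-AKT/total AKT plate; read-out is the pAKT/AKT ratio.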

| Compound | inhibition |
| --- | --- |
| CCCCCCCCCCCCc1cccc(S(=O)(=O)Nc2nncs2)c1 | inactive |
| CCCCCCCCCCCCc1ccccc1S(=O)(=O)Nc1nncs1 | inactive |
| CCCCCCCCCCCCc1ccc(S(=O)(=O)Nc2ccccc2)cc1 | inactive |
